Folding enthalpy and Tm data for 37 sequences are collected here from the array DNA melting data of Ke et al. (doi:10.1101/2024.01.08.574731).

Data set [1] in a line: folding enthalpy; higher = less favourable; fluorescence melt of hairpins on a sequencing array, two-state fit. Conditions: sodium 0.088 M. A digest of the protocol: (§1)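 Cy3 fluorescence of library hairpins on a sequenced MiSeq flow cell, with annealed Cy3 and quencher oligos, was imaged in 50 mM Na-HEPES pH 8.0, 25 mM NaCl in 2.5 °C steps up to 60 °C. Signals were normalised to pre-quench Cy3 and to control variants. Melting temperature and folding enthalpy came from bootstrapped two-state fits, inverse-variance combined over four replicates. Fitted temperatures were raised by 9.35 °C to match UV melts.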

A short description of data set [2]: melting temperature; fluorescence melt of hairpins on a sequencing array, two-state fit, raised by 9.35 °C to match UV melts. As to conditions: sodium 0.088 M. A digest of the protocol:
as §1

On to GATCCACCTTGGATC ((((((...)))))), for which the folding enthalpy in data set [1] is -31.7 kcal/mol. For the same sequence, in data set [2], the Tm came to 51.2 °C.
GATCTGTACTCAGATC ((((((....)))))): in data set [1], the folding enthalpy was -36.1 kcal/mol. In data set [2], the Tm was determined as 50.2 °C.
The like results for GATCAATCGATTGATC ((((((....)))))) were, in that order, -53.5 kcal/mol and 51.3 °C.
For GGGCCTCCGAAAGGACCC (((..(((....)))))), in that order: -21.2 kcal/mol and 50.1 °C.
The like results for GATATAGCGAAAGCTATC (((..(((....)))))) were, in that order, -10.1 kcal/mol and 33.9 °C.
Consider GCTGTCGAAAGACTAGC ((((((....))).))), for which the folding enthalpy in data set [1] was -24.4 kcal/mol. The Tm in data set [2] turned out to be 50.3 °C.
The like results for GAGAGGAAACTCTC (((((....))))) were, in that order, -23.4 kcal/mol and 44.6 °C.
The like results for GATCAGCTGTCTGATC ((((((....)))))) were, in that order, -38.9 kcal/mol and 50.3 °C.
With GCCAAGCGAAAGCTCAGC ((..(((....)))..)), the folding enthalpy in data set [1] was -13.6 kcal/mol. Moreover, the Tm in data set [2] was determined as 37.3 °C.
The like results for GGAGTGGGAAACTGCTCC ((((..(....)..)))) were, in that order, -31.5 kcal/mol and 44.5 °C.
For GTCCATCGAAAGATAGAC (((.(((....))).))), in that order: -30.5 kcal/mol and 35.2 °C.
The like results for GATCCTACATAGGATC ((((((....)))))) were, in that order, -35.5 kcal/mol and 52.8 °C.
GATCCACTTATGGATC ((((((....)))))): in data set [1], the folding enthalpy is -42.9 kcal/mol. For the same sequence, the Tm in data set [2] is 50.8 °C.
For GTCTACACGAAAGTGGAC (((..(((....)))))), in that order: -14.1 kcal/mol and 37.2 °C.
As for GCAGGTGGAAACGCTTGC (((.(.(....).).))), in data set [1], the folding enthalpy was -23 kcal/mol. Also, the Tm in data set [2] worked out at 46.6 °C.
Turning to GTGCTCGAAAGAGTCAC ((((((....))).))), the folding enthalpy in data set [1] is -26.7 kcal/mol. Besides, the Tm in data set [2] came to 49.7 °C.
For GTAGTCGAAAGACCTAC ((((((....))).))), the folding enthalpy in data set [1] is -18.9 kcal/mol. In addition, the Tm in data set [2] was 36.8 °C.
For GCCTAACGAAAGTTTGGC (((.(((....))).))), in that order: -50.4 kcal/mol and 54.2 °C.
For GTGTGGGGAAACCCGTAC ((..(((....)))..)), the folding enthalpy in data set [1] was -20.8 kcal/mol. Also, the Tm in data set [2] stood at 33.5 °C.
For GCTATGCGAAAGCAGAGC (((.(((....))).))), in that order: -49 kcal/mol and 60.6 °C.
The like results for GGCTTAGGAAACTGAGCC ((((.((....)).)))) were, in that order, -44.6 kcal/mol and 50.4 °C.
For GATCCTGGCAGGATC ((((((...)))))), in that order: -39.7 kcal/mol and 57.7 °C.
On to GCGCGACGAAAGTCACGC (((.(((....))).))), for which the folding enthalpy in data set [1] is -36.3 kcal/mol. Besides, the Tm in data set [2] amounted to 68.9 °C.
For GTTTGCGAAAGCATTAAC ((((((....)))..))), in that order: -12.2 kcal/mol and 27.3 °C.
The like results for GATCCGCATCGGATC ((((((...)))))) were, in that order, -38.3 kcal/mol and 56.5 °C.
The like results for GTGTGCGGAAACGTACAC ((((.((....)).)))) were, in that order, -40.2 kcal/mol and 56.2 °C.
For the sequence GCACTCGAAAGAGGCTGC ((((((....)))..))), in data set [1], the folding enthalpy was -19.6 kcal/mol. Besides, the Tm in data set [2] was determined as 53 °C.
For GCATCGCGAAAGCCTTGC (((..((....))..))), in that order: -16.7 kcal/mol and 38.3 °C.
With GCCAGGCGAAAGCAAGGC (((..((....))..))), in data set [1], the folding enthalpy is -26.5 kcal/mol. For the same sequence, the Tm in data set [2] stood at 60.6 °C.
The like results for GTGTGTCGAAAGACCAC (((.(((....)))))) were, in that order, -28.9 kcal/mol and 54.5 °C.
For GCAGCTTCGAAAGAATGC (((..(((....)))))), in that order: -12.8 kcal/mol and 29.1 °C.
For GATCAGTGATCTGATC ((((((....)))))), in that order: -36.1 kcal/mol and 50.2 °C.
On to GCCTCGCGAAAGCGCTGC ((..(((....)))..)), for which the folding enthalpy in data set [1] is -10.4 kcal/mol. Also, the Tm in data set [2] was 38.5 °C.
As to GGAGGGGGAAACCCCTTC (.(((((....))))).), the folding enthalpy in data set [1] is -24.1 kcal/mol. In addition, the Tm in data set [2] stood at 50.6 °C.
For GTCTACGGAAACATAGAC (((((.(....).))))), in that order: -27.1 kcal/mol and 31 °C.
The like results for GACAGGAAACTGTC (((((....))))) were, in that order, -31.3 kcal/mol and 51.6 °C.
For GTACTGGGAAACCAGTAC (((((((....))))))), in that order: -36.9 kcal/mol and 58.5 °C.
